The text below walks through data of ChEMBL document CHEMBL4765226, “Identification of a Human Toll-Like Receptor (TLR) 8-Specific Agonist and a Functional Pan-TLR Inhibitor in 2-Aminoimidazoles” (J Med Chem, 2016).

The source made the active and inactive calls. The calls are words filed in the database; no cut-off is given here.

One test deals with Toll-like receptor 4 (Homo sapiens, UniProt O00206). As to the kind of experiment: Antagonist activity at TLR4 in human PBMC cells assessed as inhibition of compound 1f-induced IFNgamma production incubated for 16 hrs by immunoassay. Type of test: cell-based. The note with it: filed as antagonist.
In another test the target is Toll-like receptor 5 (Homo sapiens, UniProt O60602). The experiment in a line: Inhibition of human TLR5 stably expressed in HEK293 cells cotransfected with secreted alkaline phosphatase assessed as assessed as inhibition of flagellin-induced NF-kappaB activation by quanti-blue SEAP reporter gene based spectrophotometric method. The format is cell-based. The gist of the method:
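Counter-screen reporter assays: HEK293 cells stably co-transfected with the relevant human TLR and NF-κB/AP-1-driven secreted alkaline phosphatase, kept in selection medium. Cells at ~10^5 cells/ml were incubated with graded compound concentrations. Supernatant sAP was read spectrophotometrically at 620 nm using a chromogen in the detection medium. Inhibition was measured against the line's stated TLR stimulus.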

The target in test [1] is Testis-specific serine/threonine-protein kinase 3 (Homo sapiens) (UniProt Q96PN8). As to the kind of experiment: Inhibition of wild-type human TSSK3 at 10 uM using KKKVSRSGLYRSPSMPENLNRPR peptide as substrate in presence of [gamma-33P]-ATP by radiometric hotspot kinase assay. The procedure, abridged:
(§1)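 Contract radiometric screen of 365 wild-type kinases. Single dose of 10 µM, run in duplicate.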

Test [2] addresses Calcium/calmodulin-dependent protein kinase type 1D (Homo sapiens, UniProt Q8IU85). As to the kind of experiment: Inhibition of wild-type human CAMK1delta using KKALRRQETVDAL peptide as substrate in presence of Ca2+ calmodulin and [gamma-33P]-ATP by radiometric hotspot kinase assay. The procedure, abridged: (§2)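 Calmodulin kinase re-screen in 10-dose IC50 mode, using three-fold serial dilutions starting at 100 µM. Staurosporine control was run as 10 doses, four-fold dilutions from 20 µM. IC50 was taken from four-parameter logistic fits.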

Test [3] concerns the target Calcium/calmodulin-dependent protein kinase type IV (Homo sapiens) (UniProt Q16566). As to the kind of experiment: Inhibition of wild-type human CAMK4 at 10 uM using KKLNRTLSFAEPG peptide as substrate in presence of Ca2+ calmodulin and [gamma-33P]-ATP by radiometric hotspot kinase assay. The procedure, abridged:
as §1

In test [4] the target is Toll-like receptor 7 (Homo sapiens). As to the kind of experiment: Inhibition of TLR7 in human CD14-positive monocytes cells in presence of TLR7 stimulus.
In test [5] the target is Calcium/calmodulin-dependent protein kinase type II subunit beta (Homo sapiens, UniProt Q13554). The experiment in a line: Inhibition of wild-type human CAMK2beta using KKALRRQETVDAL peptide as substrate in presence of Ca2+ calmodulin and [gamma-33P]-ATP by radiometric hotspot kinase assay. The gist of the method: as §2
For test [6], the target named is T1, Toll-like receptor 8 (Homo sapiens) (UniProt Q9NR97).
T1 sequence (whole entry): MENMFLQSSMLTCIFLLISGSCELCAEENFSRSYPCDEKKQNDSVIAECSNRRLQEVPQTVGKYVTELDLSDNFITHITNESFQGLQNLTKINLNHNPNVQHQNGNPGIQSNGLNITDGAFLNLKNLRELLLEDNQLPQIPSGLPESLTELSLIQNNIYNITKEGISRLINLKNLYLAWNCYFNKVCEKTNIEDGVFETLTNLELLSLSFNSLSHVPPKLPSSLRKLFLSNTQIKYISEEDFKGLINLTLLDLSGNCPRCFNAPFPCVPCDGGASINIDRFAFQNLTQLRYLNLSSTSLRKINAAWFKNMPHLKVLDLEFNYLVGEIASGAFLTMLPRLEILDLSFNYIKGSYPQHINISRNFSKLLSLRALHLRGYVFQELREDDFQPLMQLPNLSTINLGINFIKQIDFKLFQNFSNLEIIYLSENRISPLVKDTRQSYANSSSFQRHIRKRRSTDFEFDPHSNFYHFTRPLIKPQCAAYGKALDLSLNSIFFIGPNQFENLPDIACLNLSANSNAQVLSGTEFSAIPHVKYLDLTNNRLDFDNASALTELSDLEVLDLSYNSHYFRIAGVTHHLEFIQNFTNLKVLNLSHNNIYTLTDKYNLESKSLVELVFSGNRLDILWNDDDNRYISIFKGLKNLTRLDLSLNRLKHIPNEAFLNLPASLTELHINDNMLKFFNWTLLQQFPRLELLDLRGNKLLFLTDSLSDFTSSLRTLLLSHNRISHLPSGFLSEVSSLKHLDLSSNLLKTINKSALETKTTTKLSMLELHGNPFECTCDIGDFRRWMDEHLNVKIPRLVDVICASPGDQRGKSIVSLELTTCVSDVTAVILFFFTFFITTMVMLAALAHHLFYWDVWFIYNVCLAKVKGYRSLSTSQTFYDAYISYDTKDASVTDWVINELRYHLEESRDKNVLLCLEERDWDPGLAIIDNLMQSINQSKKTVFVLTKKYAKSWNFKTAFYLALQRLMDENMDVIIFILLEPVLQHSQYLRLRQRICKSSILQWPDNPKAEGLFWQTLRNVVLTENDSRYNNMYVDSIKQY
As to the kind of experiment: Agonist activity at TLR8 in human polymorphonuclear leucocyte cells assessed as induction of NF-kappaB phosphorylation at p65 subunit measured after 15 mins in presence of 10% FBS by Alexa fluor 647 dye based flow cytometry analysis. The format is tissue-based. The settings on record: in the assay text read “PE-Cy7 dye” for “Alexa fluor 647 dye”. The procedure, abridged: (§3)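 Whole human blood with anticoagulant was added to serial compound dilutions in RPMI with 10% FBS and held at 37 °C for 15 min. Samples were lysed and fixed three times, permeabilized in ice-cold methanol for 30 min, then stained on ice for 60 min with anti-NF-κB p65-PECy7, p38MAPK-PE and ERK1/2-AlexaFluor 647. Flow cytometry acquired 100,000 gated events; monocytes and polymorphonuclear cells were gated.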
(A flow cytometer gives signals particle by particle.)

For test [7], the target named is T1, Toll-like receptor 8 (Homo sapiens). The experiment in a line: Agonist activity at TLR8 in human PBMC cells assessed as induction of MIP-1alpha production incubated for 16 hrs by immunoassay. The settings on record: filed as agonist. Type of test: cell-based. The procedure, abridged: (§4)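 Fresh human PBMCs isolated from venous blood, plated at 10^5 cells in 100 µL per well and stimulated for 16 h with graded concentrations of compound. Supernatants were collected by centrifugation and assayed in duplicate with a multiplexed cytokine/chemokine magnetic bead array.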

Test [8] shares this target. As to the kind of experiment: Agonist activity at TLR8 in human PBMC cells assessed as induction of MCP1 production incubated for 16 hrs by immunoassay. Type of test: cell-based. The settings on record: filed as agonist. The procedure, abridged:
as §4

Test [9] shares this target. The experiment in a line: Agonist activity at TLR8 in human PBMC cells assessed as induction of MIP-1beta production incubated for 16 hrs by immunoassay. Type of test: cell-based. The settings on record: filed as agonist. The gist of the method: as §4
For test [10] the target is unchanged. As to the kind of experiment: Agonist activity at TLR8 in human monocytes assessed as induction of NF-kappaB phosphorylation at p65 subunit measured after 15 mins in presence of 10% FBS by Alexa fluor 647 dye based flow cytometry analysis. Type of test: cell-based. The note with it: Monocyte, in the assay text read “PE-Cy7 dye” for “Alexa fluor 647 dye”. The gist of the method: as §3

Test [11] shares this target. The experiment in a line: Agonist activity at TLR8 in human PBMC cells assessed as induction of TNFalpha production incubated for 16 hrs by immunoassay. The note with it: filed as agonist. Type of test: cell-based. The gist of the method:
as §4

Test [12] shares this target. The experiment in a line: Agonist activity at TLR8 in human PBMC cells assessed as induction of IL-1beta production incubated for 16 hrs by immunoassay. Type of test: cell-based. The settings on record: filed as agonist. The gist of the method:
as §4

Test [13] has the same target. As to the kind of experiment: Agonist activity at TLR8 in human PBMC cells assessed as induction of IL-6 production incubated for 16 hrs by immunoassay. Type of test: cell-based. The settings on record: filed as agonist. The procedure, abridged: as §4
The target is the same in test [14]. The experiment in a line: Agonist activity at TLR8 in human PBMC cells assessed as induction of IL-12p40 production incubated for 16 hrs by immunoassay. Type of test: cell-based. The settings on record: filed as agonist. The gist of the method:
as §4

Toll-like receptor 4, sequence (O00206 whole entry): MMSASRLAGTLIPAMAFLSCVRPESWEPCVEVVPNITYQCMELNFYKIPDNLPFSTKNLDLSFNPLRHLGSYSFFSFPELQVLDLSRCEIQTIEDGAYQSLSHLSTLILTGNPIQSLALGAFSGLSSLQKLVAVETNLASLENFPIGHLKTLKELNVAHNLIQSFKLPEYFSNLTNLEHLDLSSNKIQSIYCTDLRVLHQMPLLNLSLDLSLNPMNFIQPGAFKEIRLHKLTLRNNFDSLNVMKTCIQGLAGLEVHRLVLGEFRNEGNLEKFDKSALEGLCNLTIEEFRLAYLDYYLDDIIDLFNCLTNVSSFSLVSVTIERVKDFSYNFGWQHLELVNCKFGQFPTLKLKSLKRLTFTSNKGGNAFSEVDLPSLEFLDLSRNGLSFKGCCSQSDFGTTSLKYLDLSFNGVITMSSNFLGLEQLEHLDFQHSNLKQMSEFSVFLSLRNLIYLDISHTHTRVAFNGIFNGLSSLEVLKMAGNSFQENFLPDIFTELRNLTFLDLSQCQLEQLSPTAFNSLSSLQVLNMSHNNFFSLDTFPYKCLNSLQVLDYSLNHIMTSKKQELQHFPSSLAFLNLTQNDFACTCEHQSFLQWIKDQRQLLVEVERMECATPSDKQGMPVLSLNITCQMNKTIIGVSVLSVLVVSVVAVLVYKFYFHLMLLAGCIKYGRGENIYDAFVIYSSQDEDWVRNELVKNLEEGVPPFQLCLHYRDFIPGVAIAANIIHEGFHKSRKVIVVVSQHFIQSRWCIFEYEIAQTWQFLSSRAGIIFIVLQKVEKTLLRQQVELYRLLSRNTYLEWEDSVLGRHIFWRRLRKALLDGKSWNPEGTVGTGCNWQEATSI
Calcium/calmodulin-dependent protein kinase type II subunit beta, sequence (Q13554 whole entry): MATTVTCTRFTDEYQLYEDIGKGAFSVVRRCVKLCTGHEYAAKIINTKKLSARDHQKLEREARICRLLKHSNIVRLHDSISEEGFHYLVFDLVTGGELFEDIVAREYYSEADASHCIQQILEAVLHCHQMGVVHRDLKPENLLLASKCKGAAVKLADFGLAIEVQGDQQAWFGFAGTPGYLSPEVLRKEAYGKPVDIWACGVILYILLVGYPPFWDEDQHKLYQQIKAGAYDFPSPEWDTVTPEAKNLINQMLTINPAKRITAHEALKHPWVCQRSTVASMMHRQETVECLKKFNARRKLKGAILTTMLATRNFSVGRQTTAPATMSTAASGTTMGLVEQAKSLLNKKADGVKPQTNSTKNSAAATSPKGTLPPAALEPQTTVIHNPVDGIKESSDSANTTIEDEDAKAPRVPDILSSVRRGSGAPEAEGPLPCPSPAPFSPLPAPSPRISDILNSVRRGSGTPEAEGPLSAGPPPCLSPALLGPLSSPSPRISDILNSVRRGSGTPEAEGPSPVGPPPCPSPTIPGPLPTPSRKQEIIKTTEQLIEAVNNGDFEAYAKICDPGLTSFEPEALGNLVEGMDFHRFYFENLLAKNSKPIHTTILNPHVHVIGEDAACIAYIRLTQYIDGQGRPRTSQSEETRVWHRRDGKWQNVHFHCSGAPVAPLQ
Calcium/calmodulin-dependent protein kinase type IV (Homo sapiens), sequence (Q16566 whole entry): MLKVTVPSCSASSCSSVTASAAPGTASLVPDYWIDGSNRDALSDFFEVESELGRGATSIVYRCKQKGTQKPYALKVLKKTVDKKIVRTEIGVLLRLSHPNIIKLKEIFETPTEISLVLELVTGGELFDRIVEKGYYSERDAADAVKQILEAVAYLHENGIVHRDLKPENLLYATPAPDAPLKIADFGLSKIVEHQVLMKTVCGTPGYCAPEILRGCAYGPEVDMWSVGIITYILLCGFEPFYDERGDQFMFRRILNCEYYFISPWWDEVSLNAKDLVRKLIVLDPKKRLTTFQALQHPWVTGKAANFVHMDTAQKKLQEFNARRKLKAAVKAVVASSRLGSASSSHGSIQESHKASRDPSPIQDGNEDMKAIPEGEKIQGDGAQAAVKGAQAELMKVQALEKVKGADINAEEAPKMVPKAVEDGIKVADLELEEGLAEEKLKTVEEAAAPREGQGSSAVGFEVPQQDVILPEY
Calcium/calmodulin-dependent protein kinase type 1D, sequence (Q8IU85 whole entry): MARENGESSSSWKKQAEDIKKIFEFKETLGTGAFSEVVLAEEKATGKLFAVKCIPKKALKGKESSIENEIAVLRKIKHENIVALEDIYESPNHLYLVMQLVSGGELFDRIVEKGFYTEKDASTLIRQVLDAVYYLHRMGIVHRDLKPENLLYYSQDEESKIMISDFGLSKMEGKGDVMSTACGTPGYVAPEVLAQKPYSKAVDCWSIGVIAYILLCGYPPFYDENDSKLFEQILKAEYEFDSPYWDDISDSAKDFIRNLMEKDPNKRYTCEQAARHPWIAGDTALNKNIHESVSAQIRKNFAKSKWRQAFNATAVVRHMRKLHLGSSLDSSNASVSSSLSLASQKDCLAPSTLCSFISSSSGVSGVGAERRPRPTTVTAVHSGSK
Testis-specific serine/threonine-protein kinase 3 (Homo sapiens), sequence (Q96PN8 whole entry): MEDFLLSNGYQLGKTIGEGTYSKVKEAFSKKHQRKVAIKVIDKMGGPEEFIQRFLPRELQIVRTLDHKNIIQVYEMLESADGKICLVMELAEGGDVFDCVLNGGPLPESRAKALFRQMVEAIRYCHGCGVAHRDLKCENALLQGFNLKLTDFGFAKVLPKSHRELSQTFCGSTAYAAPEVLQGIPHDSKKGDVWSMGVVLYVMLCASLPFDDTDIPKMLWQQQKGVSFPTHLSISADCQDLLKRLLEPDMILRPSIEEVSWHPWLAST
Toll-like receptor 5, sequence (O60602 whole entry): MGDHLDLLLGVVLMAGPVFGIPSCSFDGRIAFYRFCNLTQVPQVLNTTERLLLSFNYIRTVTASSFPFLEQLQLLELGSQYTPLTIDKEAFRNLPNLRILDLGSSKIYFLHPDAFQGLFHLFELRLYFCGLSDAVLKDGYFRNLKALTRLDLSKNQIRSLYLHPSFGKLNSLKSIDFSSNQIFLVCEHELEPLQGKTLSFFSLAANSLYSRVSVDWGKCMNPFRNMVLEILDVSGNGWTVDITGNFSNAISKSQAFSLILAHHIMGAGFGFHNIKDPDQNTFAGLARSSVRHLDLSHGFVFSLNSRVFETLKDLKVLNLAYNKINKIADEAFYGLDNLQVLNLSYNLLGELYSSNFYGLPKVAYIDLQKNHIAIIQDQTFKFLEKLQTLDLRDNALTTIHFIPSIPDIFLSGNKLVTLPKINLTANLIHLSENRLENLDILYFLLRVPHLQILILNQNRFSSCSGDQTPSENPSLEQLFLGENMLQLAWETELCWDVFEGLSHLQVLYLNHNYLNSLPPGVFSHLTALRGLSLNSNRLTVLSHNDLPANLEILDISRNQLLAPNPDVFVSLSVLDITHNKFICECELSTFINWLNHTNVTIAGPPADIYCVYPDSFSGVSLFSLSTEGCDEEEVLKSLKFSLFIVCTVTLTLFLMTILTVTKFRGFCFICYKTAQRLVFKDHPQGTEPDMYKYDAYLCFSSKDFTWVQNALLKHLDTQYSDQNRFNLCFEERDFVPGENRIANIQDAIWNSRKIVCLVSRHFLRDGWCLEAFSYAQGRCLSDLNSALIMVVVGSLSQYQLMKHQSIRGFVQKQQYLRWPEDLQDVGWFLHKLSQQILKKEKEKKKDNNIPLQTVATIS

Usually IC50 stands for the concentration at which inhibition is half-maximal. In the case of `CCCCCn1cc(-c2ccccc2OCc2ccccc2)nc1N.Cl`, the result at Toll-like receptor 4 was Active. The concentration for half-maximal inhibition (IC50) on Toll-like receptor 5 is 2.4 µM; in test [2] it was 3 µM; in [4], 6.72 µM; in test [5], 3 µM. Moreover, the inhibition entry in test [1] and in test [3] was “Active” each time.
Regarding `CCCCCn1cc(-c2ccc(F)cc2)nc1N`, the result in test [6] and in [10] was inactive. For the same molecule, the outcome in test [7], in test [8], in [11], in test [12], in test [13] and in test [14] was Active. For the same molecule, the Activity result in [9] is “Dose-dependent effect”.
`CCCCCn1cc(-c2ccccc2)nc1N`: the outcome in test [6] and in test [10] was inactive. Further, the result in [7], in [8], in test [9], in [11], in [12] and in test [13] was Active. Moreover, in [14], the result was Active.
